Bioassay records deposited in PubChem BioAssay by several laboratories.
Calb FLC: C. albicans growth inhibition with fluconazole, primary screen, CaCi-2 strain, Alamar Blue fluorescence | C. albicans CaCi-2 (fluconazole-resistant clinical isolate) + fluconazole, 48 h | growth inhibition, % (no concentration beside the values) | 300,000 compounds, 0.57% hits;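 active = growth inhibition above about 58% in most replicates, limit read from the data, passing the limit was not always enough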;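 note: all wells also contain fluconazole at 8 µg/ml as a sub-toxic cotreatment; 0% = median of DMSO wells and 100% = median of geldanamycin control wells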
SKKanGAS inh: S. pyogenes SKKanGAS growth inhibitors in kanamycin, primary screen, streptokinase expression inhibitor project, SKKanGAS strain, BacTiter-Glo luminescence; 6 h; inhibition, % at 7.5 µM; 300,000 compounds, 1.3% hits;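 active = mean replicate score, as percent of positive control median, at least 50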;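 note: strain carries kanamycin resistance gene driven by streptokinase promoter and grows in 40 µg/ml kanamycin; loss of luminescence reflects streptokinase promoter inhibition or plain growth inhibition; 0% = median of DMSO wells and 100% = positive control at its reference dose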
Beta apoptosis: inhibitors of cytokine-induced beta cell apoptosis, primary screen, luminescence; INS-1E cytokine-induced death, ATP luminescence, 48 h; percent of positive-control rescue, neutral wells zero; protection from apoptosis, % (no concentration beside the values); 300,000 compounds, 0.8% hits;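 active = Every replicate reaches about 75%, or at least half do and their mean reaches it too, limit read from the data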;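 note: 0% = cytokine-treated negative control wells and 100% = positive control rescue; higher means more ATP so stronger rescue from cytokine killing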
CSC inhib: cancer stem cell viability inhibitors, primary screen, luminescence; cancer stem cell-like cells viability; 300,000 compounds, 1.1% hits; inhibition, % at 7.5 µM; in the data active = inhibition above about 75%; tested in HMLE shEcad cells
T cruzi repl: inhibitors of intracellular T. cruzi growth, primary screen, luminescence, NIH3T3 host cells; T. cruzi beta-gal in NIH3T3, 90 h; inhibition, % (test concentration not listed); 300,000 compounds, 1.4% hits; AID 1885, 2009;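 active = mean inhibition across valid replicates above about 55%, limit read from the data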;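 note: signal also drops with host cell toxicity which is not excluded here; 0% = plate median of DMSO wells and 100% = zero luminescence signal; higher percent means less beta-gal luminescence so fewer parasites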
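compound dosing = single 50 nL compound addition per well in DMSO | material = NIH/3T3 host cells with β-galactosidase reporter T. cruzi | input = 5,000 host fibroblasts per well | timing = ≥90 h infection period, 3 h prior cell attachment | read-out basis = percent inhibition of parasite-derived β-gal signal | detection = GalScreen β-gal luminescence, detergent lysis, 60 min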
Mdm2 MdmX PPI: inhibitors of human Mdm2-MdmX association, primary screen, cell-based, luminescence, split luciferase, SaOS-2, uHTS; AID 485346, 2010; SaOS-2 split-luciferase Mdm2/MdmX complementation; inhibition, % at 8 µM; 330,000 compounds, 3% hits;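 active = inhibition of at least 50% at 8 µM in the primary screen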
Target sequence (O15151 whole entry, looked up): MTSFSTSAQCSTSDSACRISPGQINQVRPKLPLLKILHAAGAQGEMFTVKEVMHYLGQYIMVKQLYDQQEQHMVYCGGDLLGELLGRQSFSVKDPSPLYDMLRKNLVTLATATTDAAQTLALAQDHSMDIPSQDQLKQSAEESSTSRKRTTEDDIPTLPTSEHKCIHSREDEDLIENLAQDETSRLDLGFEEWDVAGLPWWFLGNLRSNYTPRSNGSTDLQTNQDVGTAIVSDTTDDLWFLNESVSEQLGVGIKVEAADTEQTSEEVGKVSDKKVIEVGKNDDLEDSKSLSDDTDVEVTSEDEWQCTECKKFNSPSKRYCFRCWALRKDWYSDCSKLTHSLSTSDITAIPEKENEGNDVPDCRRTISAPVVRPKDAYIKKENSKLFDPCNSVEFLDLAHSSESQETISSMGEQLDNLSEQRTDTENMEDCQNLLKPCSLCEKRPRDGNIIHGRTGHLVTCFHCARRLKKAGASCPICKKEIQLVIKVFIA
Target sequence (Q00987 whole entry, looked up): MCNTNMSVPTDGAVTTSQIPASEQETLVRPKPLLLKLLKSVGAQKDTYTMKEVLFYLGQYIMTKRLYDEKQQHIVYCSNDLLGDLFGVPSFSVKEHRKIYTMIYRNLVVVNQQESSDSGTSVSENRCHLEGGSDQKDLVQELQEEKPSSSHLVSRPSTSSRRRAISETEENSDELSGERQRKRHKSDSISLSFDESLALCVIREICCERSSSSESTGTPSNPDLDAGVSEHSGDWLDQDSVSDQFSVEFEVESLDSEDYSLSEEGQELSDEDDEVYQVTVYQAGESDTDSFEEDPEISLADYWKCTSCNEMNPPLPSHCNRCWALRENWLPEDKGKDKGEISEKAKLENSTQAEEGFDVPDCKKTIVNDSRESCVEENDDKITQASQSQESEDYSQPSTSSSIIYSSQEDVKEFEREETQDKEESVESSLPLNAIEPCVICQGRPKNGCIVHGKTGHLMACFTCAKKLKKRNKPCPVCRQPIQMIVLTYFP
Mdm2-MdmX conf: Mdm2-MdmX complex disruptors, retested hits, confirmation, luminescence, single concentration | 10,000 compounds, 55% hits | Mdm2-MdmX binding, luminescent assay | inhibition, % at 8 µM | shares compounds with Mdm2 MdmX PPI; in the data active = inhibition above about 40%
FLuc counter: full-length luciferase signal inhibition, confirmation, counter-screen for Mdm2/MdmX interaction inhibitor project, cell-based, single concentration, SaOS-2; shares compounds with Mdm2 MdmX PPI; SaOS-2 full-length luciferase counterscreen, luminescence; inhibition, % at 8 µM; 6,200 compounds, 77% hits;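 active = mean inhibition at 8 µM reaching about 37%, which flags the compound as non-specific, limit read from the data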;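 note: p53-null SaOS-2 cells with luciferase driven by a doxycycline-inducible promoter; compound on cells about two nights before reading with doxycycline added after day one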
An asterisk follows results filed as active; u = inconclusive; x = no result shown. Compounds with a hit are over-represented: about 5.7% of the library has one in this group of screens.

SMILES	Calb FLC	SKKanGAS inh	Beta apoptosis	CSC inhib	T cruzi repl	Mdm2 MdmX PPI	Mdm2-MdmX conf	others
COc1ccc(Br)cc1CN(C)CC(=O)Nc1cccc(S(=O)(=O)N2CCCC2)c1	x	x	-3	36	x	20	x
Cc1ccc(Cl)cc1NC(=O)COC(=O)CCN1C(=O)C2CC=CCC2C1=O (stereo not drawn)	x	x	-4	18	x	-7	x
O=C(CCC1CCCCC1)NCCN1C2=NC[C@@H](Cc3ccccc3)N2C[C@H]1Cc1ccc(O)cc1	-7	-3	-5	1	3	67*	54*	FLuc counter=63*
Cc1c(C(=O)N2CCN(c3ccccc3)CC2)sc2ncnc(N3CCN(c4ccccn4)CC3)c12	-9	15	5	-5	4	29	x
CCCCNC(=O)Cn1c(=O)c2c(ncn2CC)n(Cc2ccccc2)c1=O	7	-1	-6	-10	-1	-10	x
CC(C)[C@@]1(c2ccccc2)ON(c2ccccc2C(F)(F)F)C1=O	x	x	-3	26	x	37	x
CCC1(C(=O)OC)NC(c2ccco2)C2C(=O)N(c3ccc(C)cc3)C(=O)C21 (stereo not drawn)	0	0	-2	-7	2	7	x
Cc1ccc(-c2sc(-c3ccccc3)nc2CC(=O)Nc2ccccc2F)cc1	-3	-2	141*	6	42	52*	9
Cc1cccn2c(=O)c(C=NCc3ccco3)c(Nc3ccc(SC(F)F)cc3)nc12	0	14	25	-3	9	56*	5
CN(C)Cc1ccc(-c2nc3cccc4c3n2CCNC4=O)cc1	-2	2	1	0	47	58*	34	FLuc counter=71*
COc1ccc(C(=O)N/C(=C\c2cn(C)c3ccccc23)C(=O)NCCCN2CCOCC2)cc1	-1	1	0	3	17	6	x
COc1ccc(C(=O)NC2CCCc3c2cnn3-c2cccc(C)c2C)o1 (stereo not drawn)	-1	0	15	15	-12	74*	48*	FLuc counter=46*
Cc1ccccc1-c1nc(CS(=O)(=O)CC(=O)N2CCN(C)CC2)c(C)o1	-5	-4	-6	-11	-6	14	x
Cc1ccc(COc2ccc(CNCCCN3CCCCCC3=O)cc2)cc1	-6	-4	-8	37	32	17	x
CCOc1ccc(NC(=O)CCCn2c(=S)[nH]c3ccsc3c2=O)cc1	6	4	4	-13	5	-10	x
CCCn1c(CC)nc([N+](=O)[O-])c1Sc1ccc(C)cc1	-3	9	-16	-9	16	64*	12
CCCCCCCCO	x	x	-7	-2	x	10	x
Cc1ccc(S(=O)(=O)Nc2cc(=O)[nH]c(SCc3ccccc3Cl)n2)cc1	-3	13	11	2	u	14	x
Cc1ccc(C(=O)Cn2c(C(=O)/C=C/c3ccccc3)nc3ccccc32)cc1	3	-2	41	41	15	56*	55*	FLuc counter=53*
c1ccc2c(c1)CCN(c1nc3cc4c(cc3s1)OCCO4)C2	-6	18	14	x	24	81*	77*	FLuc counter=93*
Cc1cccc(-n2ncc3c2CCCC3NC(=O)CN2CCOC2=O)c1C (stereo not drawn)	-26	7	-3	-3	-3	10	x
CN(CC(=O)Nc1ccc(Cl)c(C(F)(F)F)c1)C(=O)/C=C/c1cccs1	x	x	-4	22	x	36	x
CN(C)CCCNC(=O)/C(=C/c1ccc(-c2ccc([N+](=O)[O-])cc2)o1)NC(=O)c1ccccc1	-9	2	3	36	21	24	x
COc1ccc(-c2cc3ccccc3oc2=O)cc1NC(=S)NC(=O)c1ccc2c(c1)OCCO2	9	7	47	x	24	88*	-35
COC(=O)C1=C(C)N(CCc2ccccc2)C(=O)C1(NS(=O)(=O)c1ccc(NC(C)=O)cc1)C(F)(F)F (stereo not drawn)	3	0	-1	17	9	65*	32	FLuc counter=59*
SMILES	Calb FLC	SKKanGAS inh	Beta apoptosis	CSC inhib	T cruzi repl	Mdm2 MdmX PPI	Mdm2-MdmX conf	others
O=C(Nc1ccc(N2CCN(C(=O)c3ccco3)CC2)c(Cl)c1)c1cc2ccccc2o1	19	40	47	-7	55*	100*	75*	FLuc counter=51*
CC1Cc2ccccc2N1C(=O)c1cc2c(=O)n3ccccc3nc2n1C (stereo not drawn)	34	2	0	18	2	53*	10
COc1ccc(/C=C/C(=O)Nc2ccc3nc4n(c(=O)c3c2)CCCC4)cc1	4	16	1	56	10	70*	3
Cc1cc(=O)n2[nH]cc(-c3ccccc3)c2n1	1	-1	-5	-6	-8	2	x
Cc1ccccc1-n1nnnc1Sc1nnnn1-c1ccccc1	x	x	60	19	x	98*	83*	FLuc counter=54*
CCN1CCN(CCNC(=O)c2ccc(/C=C3\Sc4ccccc4N(Cc4ccccc4F)C3=O)cc2)CC1	44	8	4	20	60*	92*	52*	FLuc counter=46*
N#Cc1c2c(c(NCc3ccco3)n3c1nc1ccccc13)CCC2	-1	11	10	-10	x	-8	x
CCCCOc1ccc(-c2cc(C(=O)NNC(=S)NCC)c3ccccc3n2)cc1	72	63*	80*	100*	-19	80*	74*	FLuc counter=127*
C=CCNc1nc(N)c(C(=C(C#N)C#N)c2ccc(Br)cc2)s1	-5	-21	16	23	2	51*	42*	FLuc counter=88*
CN(CC1CCCO1)S(=O)(=O)c1ccc(C(=O)Nc2ccccc2F)cc1 (stereo not drawn)	-3	u	3	-7	-12	22	x
CN(C)c1ccc(Nc2cc(Cl)ncn2)cc1	2	3	10	-1	5	6	x
CC(c1ccccc1C(O)c1ccccc1)N(C)C (stereo not drawn)	2	2	-1	-1	-13	29	x
CCCCN1C(N)=NC[C@@H]1CCCCN	-2	1	-1	-15	-7	6	x
C[C@H](NC(=O)c1nc[nH]c1C(=O)N[C@@H](Cc1ccccc1)C(=O)OC(C)(C)C)c1ccccc1	11	54*	-9	48	32	50*	-4
